The target in assay [1] is T1, 3CLpro (Severe acute respiratory syndrome coronavirus 2, UniProt P0DTD1). It counts as biochemical, SARS-CoV-2.
For assay [2], the target named is T1, 3CLpro. Description: Surface plasmon resonance. Type of assay: binding, SARS-CoV-2. As to conditions: SPR, heterogeneous ligand model. For orientation: SPR reads the build-up and loss of mass on a sensor chip optically.
The target of assay [3] is T1, 3CLpro. Kind of assay: Isothermal titration calorimetry. Details: species or system SARS-CoV-2. As to conditions: KD of the secondary binding, ITC, two sets of independent sites model, 25 °C. Summed up:
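ITC was run at 25 °C in 10 mM HEPES pH 7.4 containing 2% DMSO. Test compound (2 mM, syringe) was injected stepwise into 40 μM 3CLpro in the cell, with 120 s between injections. A matching titration into buffer alone was subtracted. Integrated peak areas were fitted with a two-sets-of-independent-sites model.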
For orientation: ITC needs no label: the signal is the heat of the interaction.

For another assay, the target named is T2, Papain (Carica papaya, UniProt P00784).
T2 sequence (P00784 134-345): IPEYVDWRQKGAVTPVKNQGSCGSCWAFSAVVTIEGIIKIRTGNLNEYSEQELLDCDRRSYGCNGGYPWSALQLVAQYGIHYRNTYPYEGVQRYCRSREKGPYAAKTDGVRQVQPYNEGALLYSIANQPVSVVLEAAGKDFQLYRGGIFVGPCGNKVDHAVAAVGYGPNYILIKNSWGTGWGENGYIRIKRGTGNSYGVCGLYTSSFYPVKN
Kind of assay: Enzyme activity assay, hydrolytic activity of Papain. Type of assay: biochemical.

Assay [4] deals with T1, 3CLpro. Description: biochemical. It counts as binding, SARS-CoV-2.
Assay [5] addresses T3, 3CLpro of SARS-CoV-2 (Severe acute respiratory syndrome coronavirus 2, UniProt P0DTD1). Kind of assay: Enzyme activity assay, hydrolytic activity of 3CLpro. It counts as biochemical.
In assay [6] the target is T3, 3CLpro of SARS-CoV-2. Description: Analysis of inhibition type. It counts as biochemical.
In another assay the target is Proteinase K (Parengyodontium album, UniProt P06873). Description: Enzyme activity assay, hydrolytic activity of Proteinase K. It counts as biochemical.
[7] abbreviates: HTS of ∼6000 compounds at 16.7 μM.

The results in this text go back to paper PMC8716398 (Biochemical and Biophysical Research Communications, 2021).

Like-named read-outs stand apart in the source and are kept apart here.

Chain of Proteinase K (P06873 106-384): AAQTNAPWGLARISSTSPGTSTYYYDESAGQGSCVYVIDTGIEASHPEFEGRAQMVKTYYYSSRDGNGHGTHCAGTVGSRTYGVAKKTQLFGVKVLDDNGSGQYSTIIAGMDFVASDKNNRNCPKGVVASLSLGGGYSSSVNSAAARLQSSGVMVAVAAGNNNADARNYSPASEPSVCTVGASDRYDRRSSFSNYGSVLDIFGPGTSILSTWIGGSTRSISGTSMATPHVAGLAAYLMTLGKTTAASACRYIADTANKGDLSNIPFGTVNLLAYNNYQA

Take `CCN(CC)C(=S)SSC(=S)N(CC)CC` [Disulfiram]: the “HTS outcome (potential 3CLpro inhibitor)” value on 3CLpro [1] (setting [7]) is “screened out”.

Consider `O=c1c2ccccc2[se]n1-c1ccccc1` [Ebselen], for which the “HTS outcome (potential 3CLpro inhibitor)” value on 3CLpro [1] was “screened out”.

Molecule `O=C(O)c1ccccc1-c1c2cc(Br)c(=O)cc-2oc2[c]([Hg+])c(O)c(Br)cc12` [Merbromin] yielded a ka1 at 3CLpro [2] (first set) of 694.6 ± 2.61 M⁻¹ s⁻¹. The kd1 on 3CLpro [2] (first set) is 1.25 ± 0.01 × 10^−3 s^−1. Also, on 3CLpro [2] (second set), the ka2 is 646.7 ± 3.98 M⁻¹ s⁻¹. Besides, on 3CLpro [2] (second set), the kd2 is recorded as 16.25 ± 0.08 × 10^−3 s^−1. Besides, the Kd on 3CLpro [3] turned out to be 67.8 µM; on 3CLpro [4], 11.8 ± 0.98 µM. For the same molecule, the concentration for half-maximal inhibition (IC50) is 8.03 µM on Papain, 2.7 ± 0.17 µM against 3CLpro of SARS-CoV-2 [5] and over 70 µM at Proteinase K. Also, at 3CLpro of SARS-CoV-2 [6], affinity was put at a Ki of 3.93 ± 1.41 µM. Further, the “mixed constant (Alpha)” value on 3CLpro of SARS-CoV-2 [6] (mixed model inhibition, global fit Eqn. (4)) worked out at 3.77 ± 3.96.

`CCC(C)SSc1ncc[nH]1` (centres unmarked) [PX-12]: the “HTS outcome (potential 3CLpro inhibitor)” value on 3CLpro [1] is reported as “screened out”.

Turning to `CC(C)=CC[C@@H](O)C1=CC(=O)c2c(O)ccc(O)c2C1=O` [Shikonin], the “HTS outcome (potential 3CLpro inhibitor)” value at 3CLpro [1] (setting [7]) is “screened out”.

On to `Cn1sc(=O)n(Cc2ccccc2)c1=O` [TDZD-8], for which the “HTS outcome (potential 3CLpro inhibitor)” value on 3CLpro [1] (setting [7]) was “screened out”.

With `O=c1sn(-c2cccc3ccccc23)c(=O)n1Cc1ccccc1` [Tideglusib], the “HTS outcome (potential 3CLpro inhibitor)” value at 3CLpro [1] (setting [7]) is recorded as “screened out”.

For orientation: Kd means the concentration at which binding is half-saturated. The low end stands for higher affinity, the high end for lower affinity. One may read the IC50 as the midpoint of a concentration-inhibition curve. The Ki is the equilibrium dissociation constant of an inhibitor or competing ligand from its target. A lower Ki goes with tighter binding.
